Test results published in ChEMBL document CHEMBL1135587, “Discovery and structure-activity relationship of N-(ureidoalkyl)-benzyl-piperidines as potent small molecule CC chemokine receptor-3 (CCR3) antagonists” (J Med Chem, 2002).

target: T1, C-C chemokine receptor type 3 (Homo sapiens) (UniProt P51677); assay: Evaluated for its % inhibitory activity against Chemokine receptor type 3 at 5 uM; conditions: not given
T1 sequence (whole entry): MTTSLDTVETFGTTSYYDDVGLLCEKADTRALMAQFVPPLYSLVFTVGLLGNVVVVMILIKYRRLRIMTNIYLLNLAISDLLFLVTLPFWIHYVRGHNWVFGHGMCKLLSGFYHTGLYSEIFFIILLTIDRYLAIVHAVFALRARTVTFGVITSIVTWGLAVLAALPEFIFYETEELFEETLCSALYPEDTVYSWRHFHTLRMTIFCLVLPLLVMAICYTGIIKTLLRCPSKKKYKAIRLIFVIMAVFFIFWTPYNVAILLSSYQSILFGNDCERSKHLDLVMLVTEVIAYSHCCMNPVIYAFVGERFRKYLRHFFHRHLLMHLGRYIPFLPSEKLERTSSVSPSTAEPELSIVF
Outline: (§1)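 CHO cells transfected with human CCR3, 5×10^5 per well, incubated 30 min at room temperature with 150 pM (final) 125I-labeled human eotaxin and compound. Binding buffer: RPMI 1640 with 0.5% BSA, 20 mM HEPES, 5 mM MgCl2. Filtration on protamine-treated filter plates, washed with binding buffer plus 0.5 M NaCl, filter counted. Nonspecific binding defined with 100 nM eotaxin. Percent inhibition taken against compound-free total binding. IC50 values are the mean of usually three determinations.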

| inhibition [%] | Compound |
| --- | --- |
| 35 | O=C(Nc1ccc(F)cc1F)Nc1ccccc1C(=O)CN1CCC(Cc2ccccc2)CC1 |

target: T1, C-C chemokine receptor type 3 (Homo sapiens); assay: Evaluated for its % inhibitory activity against human Chemokine receptor type 3 expressed in chinese hamster ovary cells; format: cell-based; conditions: CHO; concentration not given here; outline: as §1

| inhibition [%] | Compound |
| --- | --- |
| 72 | COC(=O)c1ccc(CN2CCC(Cc3ccccc3)CC2)c(NC(=O)Nc2cccc(C#N)c2)c1 |

target: T1, C-C chemokine receptor type 3 (Homo sapiens); assay: Evaluated for its inhibitory activity against human Chemokine receptor type 3 expressed in chinese hamster ovary cells at 10 uM; format: cell-based; conditions: CHO; outline: as §1

| inhibition [%] | Compound |
| --- | --- |
| 19 | OC1(c2ccc(Cl)cc2)CCN(CCc2ccccc2)CC1 |

target: T2, C-C chemokine receptor type 3 (Homo sapiens, UniProt P51677); assay: Inhibitory activity against recombinant human Chemokine receptor type 3 (CCR3) expressed in chinese hamster ovary cells; format: cell-based, CHO; conditions: not given; outline: as §1
T2 sequence (P51677 whole entry): T1 sequence (whole entry)

| IC50 [nM] | Compound |
| --- | --- |
| 2.6 | CC(=O)c1cccc(NC(=O)Nc2ccccc2CCN2CCC(Cc3ccc(F)cc3)CC2)c1 |
| 1 | CNC(=O)c1cccc(NC(=O)Nc2cccc(C#N)c2)c1CN1CCC(Cc2ccc(F)cc2)CC1 |
| 8 | COC(=O)c1cccc(NC(=O)Nc2cccc(C(C)=O)c2)c1CN1CCC(Cc2ccc(F)cc2)CC1 |
| 140 | N#Cc1cccc(NC(=O)Nc2ccccc2CCN2CCC(Cc3ccccc3)CC2)c1 |
| 180 | COc1cccc(NC(=O)Nc2ccccc2CCN2CCC(Cc3ccccc3)CC2)c1 |
| 12000 | NCC(CCCN1CCC(O)(c2ccc(Cl)cc2)CC1)(c1ccccc1)c1ccccc1 |
| 81 | COc1cccc(NC(=O)Nc2ccccc2C(O)CN2CCC(Cc3ccccc3)CC2)c1 (centres undefined) |
| 3 | CC(=O)c1cccc(NC(=O)Nc2ccc(C(N)=O)cc2CN2CCC(Cc3ccc(F)cc3)CC2)c1 |
| 1 | CNC(=O)c1cccc(NC(=O)Nc2cccc(C(C)=O)c2)c1CN1CCC(Cc2ccc(F)cc2)CC1 |
| 2400 | O=C(NCC1CCCCC1)NCC(CCCN1CCC(O)(c2ccc(Cl)cc2)CC1)(c1ccccc1)c1ccccc1 |
| 2 | CC(=O)c1cccc(NC(=O)Nc2cccc(C(N)=O)c2CN2CCC(Cc3ccc(F)cc3)CC2)c1 |
| 450 | O=C(Nc1ccc2[nH]ncc2c1)Nc1ccccc1CN1CCC(Cc2ccccc2)CC1 |
| 8300 | O=C(NCc1ccccc1)NCC(CCCN1CCC(O)(c2ccc(Cl)cc2)CC1)(c1ccccc1)c1ccccc1 |
| 3900 | O=C(Nc1ccccc1CN1CCC(Cc2ccccc2)CC1)NC1CCN(Cc2ccccc2)CC1 |
| 2 | CNC(=O)c1cccc(NC(=O)Nc2cccc(OC)c2)c1CN1CCC(Cc2ccc(F)cc2)CC1 |
| 2 | CNC(=O)c1cccc(NC(=O)Nc2ccccc2)c1CN1CCC(Cc2ccc(F)cc2)CC1 |
| 8 | CNC(=O)c1ccc(NC(=O)Nc2cccc(C(C)=O)c2)c(CN2CCC(Cc3ccc(F)cc3)CC2)c1 |
| 600 | COc1cccc(NC(=O)Nc2ccccc2CN2CCC(Cc3ccccc3)CC2)c1 |
| 3400 | O=C(NCc1ccccc1)Nc1ccccc1CN1CCC(Cc2ccccc2)CC1 |
| 900 | O=C(Nc1ccccc1)Nc1ccccc1CN1CCC(Cc2ccccc2)CC1 |

| Compound | IC50 [nM] |
| --- | --- |
| CNC(=O)NCC(CCCN1CCC(O)(c2ccc(Cl)cc2)CC1)(c1ccccc1)c1ccccc1 | 8300 |
| c1ccc(CCN2CCC(Cc3ccccc3)CC2)cc1 | 7100 |
| O=C(NCC(CCCN1CCC(O)(c2ccc(Cl)cc2)CC1)(c1ccccc1)c1ccccc1)Nc1ccccc1 | 9800 |
| O=C(NCCCO)NCC(CCCN1CCC(O)(c2ccc(Cl)cc2)CC1)(c1ccccc1)c1ccccc1 | 2350 |
| N#CC(CCCN1CCC(Cc2ccccc2)CC1)(c1ccccc1)c1ccccc1 | 4600 |
| O=C(NCC(CCCN1CCC(O)(c2ccc(Cl)cc2)CC1)(c1ccccc1)c1ccccc1)Nc1ccc(C(F)(F)F)cc1 | 5200 |
| CC(C)NC(=O)NCC(CCCN1CCC(O)(c2ccc(Cl)cc2)CC1)(c1ccccc1)c1ccccc1 | 6100 |
| O=C(NCC(CCCN1CCC(O)(c2ccc(Cl)cc2)CC1)(c1ccccc1)c1ccccc1)Nc1cccc(C(F)(F)F)c1 | 19300 |
| O=C(NCCc1ccc(F)cc1)NCC(CCCN1CCC(O)(c2ccc(Cl)cc2)CC1)(c1ccccc1)c1ccccc1 | 2200 |
| CN(C)CCNC(=O)NCC(CCCN1CCC(O)(c2ccc(Cl)cc2)CC1)(c1ccccc1)c1ccccc1 | 2230 |

target: T1, C-C chemokine receptor type 3 (Homo sapiens); assay: Evaluated for its inhibitory activity against human Chemokine receptor type 3 expressed in chinese hamster ovary cells at 5 uM; format: cell-based; conditions: CHO; outline: as §1

| inhibition [%] | Compound |
| --- | --- |
| 71 | O=C(Nc1ccccc1)Nc1cccc(C(O)CN2CCC(Cc3ccccc3)CC2)c1 (centres undefined) |
| 21 | O=C(Nc1cc(F)ccc1F)Nc1ccccc1CN1CCC(O)(c2ccc(Cl)cc2)CC1 |
| 9 | O=C(Nc1cc(F)ccc1F)Nc1ccccc1N1CCC(Cc2ccccc2)CC1 |
| 28 | O=C(Nc1cc(F)ccc1F)Nc1ccccc1CN1CCN(Cc2ccccc2)CC1 |
| 47 | N#Cc1cccc(NC(=O)Nc2ccc(CN3CCC(Cc4ccccc4)CC3)cc2)c1 |

target: T3, C-C chemokine receptor type 1 (Homo sapiens, UniProt P32246); assay: Inhibitory activity against human Chemokine receptor type 1 expressed in chinese hamster ovary cells; format: cell-based, CHO; conditions: not given
T3 sequence (P32246 whole entry): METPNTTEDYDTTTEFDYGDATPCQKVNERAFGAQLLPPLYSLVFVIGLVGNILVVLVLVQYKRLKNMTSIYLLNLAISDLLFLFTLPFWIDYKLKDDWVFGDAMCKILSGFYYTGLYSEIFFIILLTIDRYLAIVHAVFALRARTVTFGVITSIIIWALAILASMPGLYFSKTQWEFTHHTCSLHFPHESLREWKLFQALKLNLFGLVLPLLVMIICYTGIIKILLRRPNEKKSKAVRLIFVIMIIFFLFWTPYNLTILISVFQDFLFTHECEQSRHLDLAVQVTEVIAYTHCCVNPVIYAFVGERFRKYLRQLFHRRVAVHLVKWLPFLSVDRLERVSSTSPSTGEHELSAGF

| IC50 [nM] | Compound |
| --- | --- |
| > 10000 | N#Cc1cccc(NC(=O)Nc2ccccc2CCN2CCC(Cc3ccccc3)CC2)c1 |
| > 10000 | COc1cccc(NC(=O)Nc2ccccc2CCN2CCC(Cc3ccccc3)CC2)c1 |
| 760 | NCC(CCCN1CCC(O)(c2ccc(Cl)cc2)CC1)(c1ccccc1)c1ccccc1 |
| > 10000 | COc1cccc(NC(=O)Nc2ccccc2C(O)CN2CCC(Cc3ccccc3)CC2)c1 (centres undefined) |
| 125 | O=C(NCC1CCCCC1)NCC(CCCN1CCC(O)(c2ccc(Cl)cc2)CC1)(c1ccccc1)c1ccccc1 |
| > 10000 | O=C(Nc1ccc2[nH]ncc2c1)Nc1ccccc1CN1CCC(Cc2ccccc2)CC1 |
| < 780 | O=C(NCc1ccccc1)NCC(CCCN1CCC(O)(c2ccc(Cl)cc2)CC1)(c1ccccc1)c1ccccc1 |
| > 50000 | O=C(Nc1ccccc1CN1CCC(Cc2ccccc2)CC1)NC1CCN(Cc2ccccc2)CC1 |
| > 10000 | COc1cccc(NC(=O)Nc2ccccc2CN2CCC(Cc3ccccc3)CC2)c1 |
| > 10000 | O=C(NCc1ccccc1)Nc1ccccc1CN1CCC(Cc2ccccc2)CC1 |
| > 10000 | O=C(Nc1ccccc1)Nc1ccccc1CN1CCC(Cc2ccccc2)CC1 |

| Compound | IC50 [nM] |
| --- | --- |
| CNC(=O)NCC(CCCN1CCC(O)(c2ccc(Cl)cc2)CC1)(c1ccccc1)c1ccccc1 | < 780 |
| c1ccc(CCN2CCC(Cc3ccccc3)CC2)cc1 | > 50000 |
| O=C(NCC(CCCN1CCC(O)(c2ccc(Cl)cc2)CC1)(c1ccccc1)c1ccccc1)Nc1ccccc1 | < 780 |
| O=C(NCCCO)NCC(CCCN1CCC(O)(c2ccc(Cl)cc2)CC1)(c1ccccc1)c1ccccc1 | 31 |
| N#CC(CCCN1CCC(Cc2ccccc2)CC1)(c1ccccc1)c1ccccc1 | > 50000 |
| O=C(NCC(CCCN1CCC(O)(c2ccc(Cl)cc2)CC1)(c1ccccc1)c1ccccc1)Nc1ccc(C(F)(F)F)cc1 | 890 |
| CC(C)NC(=O)NCC(CCCN1CCC(O)(c2ccc(Cl)cc2)CC1)(c1ccccc1)c1ccccc1 | < 780 |
| O=C(NCC(CCCN1CCC(O)(c2ccc(Cl)cc2)CC1)(c1ccccc1)c1ccccc1)Nc1cccc(C(F)(F)F)c1 | 1410 |
| O=C(NCCc1ccc(F)cc1)NCC(CCCN1CCC(O)(c2ccc(Cl)cc2)CC1)(c1ccccc1)c1ccccc1 | 295 |
| CN(C)CCNC(=O)NCC(CCCN1CCC(O)(c2ccc(Cl)cc2)CC1)(c1ccccc1)c1ccccc1 | 67 |

test system: not listed separately; assay: The compound was evaluated for its intracellular calcium mobilization; format: functional, cell-based; conditions: Homo sapiens
Outline: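 Freshly isolated human eosinophils loaded with 5 μM fluo-3 for 60 min at 37 °C, washed, then plated at 2×10^5/well in phenol red-free binding buffer. Compound or buffer added for 5 min, then eotaxin to 10 nM final, read on FLIPR. Base-to-peak fluorescence shift measured in duplicate; inhibition at graded concentrations expressed as percent of the compound-free eotaxin control to give IC50.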

| IC50 [nM] | Compound |
| --- | --- |
| 5.3 | CNC(=O)c1cccc(NC(=O)Nc2cccc(C#N)c2)c1CN1CCC(Cc2ccc(F)cc2)CC1 |
| 8.2 | COC(=O)c1cccc(NC(=O)Nc2cccc(C(C)=O)c2)c1CN1CCC(Cc2ccc(F)cc2)CC1 |
| 9.5 | CC(=O)c1cccc(NC(=O)Nc2ccc(C(N)=O)cc2CN2CCC(Cc3ccc(F)cc3)CC2)c1 |
| 1.4 | CNC(=O)c1cccc(NC(=O)Nc2cccc(C(C)=O)c2)c1CN1CCC(Cc2ccc(F)cc2)CC1 |
| 5.9 | CC(=O)c1cccc(NC(=O)Nc2cccc(C(N)=O)c2CN2CCC(Cc3ccc(F)cc3)CC2)c1 |
| 4.2 | CNC(=O)c1cccc(NC(=O)Nc2cccc(OC)c2)c1CN1CCC(Cc2ccc(F)cc2)CC1 |
| 4.3 | CNC(=O)c1cccc(NC(=O)Nc2ccccc2)c1CN1CCC(Cc2ccc(F)cc2)CC1 |
| 11.8 | CNC(=O)c1ccc(NC(=O)Nc2cccc(C(C)=O)c2)c(CN2CCC(Cc3ccc(F)cc3)CC2)c1 |

target: T2, C-C chemokine receptor type 3; assay: Evaluated for its inhibitory activity against human Chemokine receptor type 3 expressed in chinese hamster ovary cells; format: cell-based, CHO; conditions: not given
Outline: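 Competition binding on CHO cells transfected with human CCR3, 5×10^5 cells per well, against 125I-human eotaxin at 150 pM final. Binding buffer: RPMI 1640 with 0.5% BSA, 20 mM HEPES, 5 mM MgCl2. Incubated 30 min at room temperature, then filtered on protamine-treated plates and washed with buffer plus 0.5 M NaCl before counting. Background binding defined with 100 nM eotaxin. Percent inhibition taken against the compound-free total. Values usually mean of three determinations.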

| Compound | IC50 [nM] |
| --- | --- |
| OC1(c2ccc(Cl)cc2)CCN(Cc2ccccc2)CC1 | 18700 |

test system: not listed separately; assay: The compound was evaluated for its eotaxin-induced chemotaxis; format: functional, Homo sapiens; conditions: not given
Outline: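 Freshly isolated human eosinophils at 1×10^6 cells/mL in RPMI 1640/0.1% BSA; cells and 20 nM human eotaxin each mixed 1:1 with compound-containing medium. Eotaxin/compound in the lower well, cells/compound above, across a 5 μm PVP-free polycarbonate filter, 45 min at 37 °C. Filter wiped, dried and Wright Giemsa-stained; migrated cells counted by microscopy.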

| IC50 [nM] | Compound |
| --- | --- |
| 71 | CC(=O)c1cccc(NC(=O)Nc2ccccc2CCN2CCC(Cc3ccc(F)cc3)CC2)c1 |
| 76 | COC(=O)c1cccc(NC(=O)Nc2cccc(C(C)=O)c2)c1CN1CCC(Cc2ccc(F)cc2)CC1 |
| 30 | CNC(=O)c1cccc(NC(=O)Nc2cccc(C(C)=O)c2)c1CN1CCC(Cc2ccc(F)cc2)CC1 |
| 46 | CC(=O)c1cccc(NC(=O)Nc2cccc(C(N)=O)c2CN2CCC(Cc3ccc(F)cc3)CC2)c1 |

target: T1, C-C chemokine receptor type 3 (Homo sapiens); assay: Evaluated for its inhibitory activity against Chemokine receptor type 3 at 5 uM; conditions: not given; outline: as §1

| inhibition [%] | Compound |
| --- | --- |
| 59 | O=C(Nc1ccccc1)Nc1ccccc1/C(CN1CCC(Cc2ccccc2)CC1)=N\O |

target: T1, C-C chemokine receptor type 3 (Homo sapiens); assay: Evaluated for % inhibitory activity against human Chemokine receptor type 3 expressed in chinese hamster ovary cells; format: cell-based; conditions: CHO; concentration not given here; outline: as §1

| inhibition [%] | Compound |
| --- | --- |
| 48 | COc1ccc(NC(=O)Nc2ccc(CN3CCC(Cc4ccccc4)CC3)cc2)cc1 |
